Results collected from several papers.
Protocols differ between the studies behind these lines.
Target: Myosin-IIIa (MYO3A, Homo sapiens, UniProt Q8NEV4)

`CN(c1nccc(-c2cnn3ncccc23)n1)C1CC1` has a remaining binding of 77% (binding; 1 µM).
With `O=C(NS(=O)(=O)c1ccc(NCC2CCOCC2)c([N+](=O)[O-])c1)c1ccc(N2CCN(Cc3ccc(C(F)(F)F)cc3-c3ccc(Cl)cc3)CC2)cc1Oc1cnc2[nH]ccc2c1` the remaining binding was 85% (cell-free assay; competition with immobilised ligand; 1 µM).
With `O=C(NCC1CCOCC1)c1n[nH]cc1NC(=O)c1c(F)cccc1F` the remaining binding was 88% (binding; competition with immobilised ligand; 1 µM).
With `c1cncc(-c2cccc(Nc3nccc(NC4CCCCC4)n3)c2)c1` the remaining binding was 99% (binding; competition with immobilised ligand; 10 µM).
`c1cnn2ncc(-c3ccnc(N4CCC45COC5)n3)c2c1` gave a remaining binding of 55% (binding; 1 µM).
`O=C(O)c1cc(-c2ccc(C3CCNCC3)cc2)c2ccc(-c3ccc(C(F)(F)F)cc3)cc2c1` gave a remaining binding of 100% (binding; competition with immobilised ligand; 1 µM).
The remaining binding of `Cc1cnc(Nc2ccc(C(=O)N3CCC(N4CCCC4)CC3)cc2)nc1-c1cc2ccccc2s1` is reported as 85% (binding; competition with immobilised ligand; 1 µM).
With `COc1cnc(Nc2cccc(S(N)(=O)=O)c2)nc1N1CCN(c2ccccc2)C(=O)C1` the remaining binding was 100% (binding; competition with immobilised ligand; 1 µM).
The remaining binding of `O=C(c1ccc(Nc2ncc(Cl)c(-c3ccc(Cl)s3)n2)cc1)N1CCC(N2CCCC2)CC1` is reported as 81% (binding; competition with immobilised ligand; 1 µM).
The remaining binding of `C=CC(=O)N1CCC(C(=O)NCC(=O)N2CCN(c3nc(-c4cnc(N)nc4C(F)F)nc(N4CCOCC4)n3)CC2)CC1` is reported as 100% (binding; competition with immobilised ligand; 1 µM).
The remaining binding of `O=C(c1ccc(Nc2nccc(-c3cc4ccccc4s3)n2)cc1)N1CCC(N2CCCC2)CC1` is reported as 100% (binding; competition with immobilised ligand; 1 µM).
For `COc1ccnn2ncc(-c3ccnc(N(C)C)n3)c12`, the remaining binding was 96% (binding; 1 µM).
With `CCC(=N\O)/C(C)=C/c1ccc(F)cc1` the remaining binding was 100% (cell-free assay; competition with immobilised ligand; 1 µM).
For `Cc1cnn2ncc(-c3ccnc(N(C)C)n3)c2c1`, the remaining binding was 100% (binding; 1 µM).
For `c1ccc(N2CCN(Cc3nc4ccccc4[nH]3)CC2)nc1`, the remaining binding was 100% (binding; competition with immobilised ligand; 1 µM).
With `COc1cnc(Nc2cccc(S(N)(=O)=O)c2)nc1N1CCN(c2ccccc2)CC1` the remaining binding was 100% (binding; competition with immobilised ligand; 1 µM).
With `CN(C)c1nccc(-c2cnc3ncccn23)n1` the remaining binding was 90% (binding; 1 µM).
For `C[C@@H]1CN(c2cc(-c3nn(C)c4ccc(OC5(C)CC5)cc34)ncn2)C[C@H](C)O1`, the remaining binding was 100% (cell-free assay; competition with immobilised ligand; 1 µM).
`CN(C)c1ncc(F)c(-c2cnn3ncccc23)n1` gave a remaining binding of 100% (binding; 1 µM).
The remaining binding of `FC(F)(F)Oc1cccc(-c2cnc3ccc(-c4ccncc4)nn23)c1` is reported as 82% (cell-free assay; competition with immobilised ligand; 5 µM).
`CCCCN(CCCC)C(=O)CN1C[C@@H](c2cc(OC)c3c(c2)OCO3)[C@H](C(=O)O)[C@H]1CC(C)(C)CCC` has a remaining binding of 100% (cell-free assay; competition with immobilised ligand; 1 µM).
